Unmarked numbers belong to inactive results. Activity calls are given as the source filed them.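 How the source made its calls, unless noted: active means viability at or under a set limit in both replicates, limit being median viability minus 3 SD (cut at about 48% in these data, passing the limit was not always enough); inconclusive means at or under the limit in just one replicate; inactive means at or above the limit in both replicates.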
Assay: HUVEC growth inhibition – cell-based, human, primary screen (AID 575;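 active means viability at or below 30% in both replicate assays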;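 further: 100% = median of untreated cell wells with 0.1% DMSO on each plate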)
Details: HUVEC proliferation, CellTiter-Glo luminescence, 72 h; at 10 µM; hits give low values
Procedure, shortened: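 System: primary human umbilical vein endothelial cells; Quantity: 1250 endothelial cells in each well; Buffer or medium: supplemented EBM, 2% fetal bovine serum; Doses: one dose, 10 µM final, 0.1% DMSO; Incubation: 72 h compound incubation; Technique: ATP-based CellTiter-Glo luminescent read; Evaluation: percent of median DMSO-control luminescence; Controls: vehicle and MePR control wells.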
`Cn1c(=O)c2c(nc(N3CCCCC3)n2CCSc2nc3ccccc3o2)n(C)c1=O` showed a viability of 88.4%. `CCOC(=O)C1=C(C)N=c2s/c(=C\c3cccn3C)c(=O)n2C1c1cccc(OC)c1OC` (stereo not given) gave a viability of 75.7%. `C=CCn1c(SCC(=O)O)nnc1-c1cccc(Cl)c1` showed a viability of 103%. Compound `Cc1ccc(S(=O)(=O)N2CCC(C(=O)NCCN3CCCCCC3)CC2)cc1` has a viability of 108%. `CCOC(=O)c1sc(N2C(=O)C(O)=C(C(=O)c3ccco3)C2c2ccccc2)nc1C` (stereo not given) showed a viability of 77.4%. For `COc1cc(C)nc(NS(=O)(=O)c2ccc(C)cc2)n1`, the viability was 98.5%. For `CCCCC(=O)Nc1nn(CCC)c2nc3ccccc3cc12`, the viability was 92.5%. With `CCCCCOC(=O)CSc1nnc(-c2cc(OC)c(OC)c(OC)c2)o1` the viability was 104%. For `O=C(CN1CCN(C(=O)c2ccccc2)CC1)Nc1ncc(Br)cc1Br`, the viability was 92.2%. In the case of `O=C(c1ccc2c(c1)OCCO2)C1CCN(C(=O)c2ccc(F)cc2)CC1`, the viability is reported as 93.7%. With `Cc1cc2c(c(=O)n1CCc1ccccc1)C(C(C)C)C(C#N)=C(N)O2` (stereo not given) the viability was 93.9%. For `Cc1cc(NC(=O)Cn2cnc3c(cnn3C(C)(C)C)c2=O)no1`, the viability was 102%. Work on `O=C(OCCCCN1C(=O)c2ccccc2C1=O)c1n[nH]c2ccccc12` yielded a viability of 76.4%. Work on `CCOC(=O)CSc1nnc(-c2ccccc2OC)o1` yielded a viability of 80.2%. With `O=C(Nn1cnnc1)c1cc2c(s1)CCCC2` the viability was 80%. With `Cc1cc2nc(C3CCN(CC4COc5ccccc5O4)CC3)[nH]c2cc1C` (stereo not given) the viability was 3.41% (active). Compound `CCOc1ccc(S(=O)(=O)Nc2cccc(Cl)c2)cc1` has a viability of 50.7%. `O=C(OCc1nnc(-c2ccccc2)o1)c1ccc2ccccc2n1` gave a viability of 100%. Work on `COc1ccc(-c2nnc3sc(-c4c(OC)cccc4OC)nn23)cc1` yielded a viability of 62.6%. Work on `CC1=Nn2c(nnc2-c2cc(-c3ccccc3)n[nH]2)SC1` yielded a viability of 94.3%. `COc1cccc(C2C(C#N)=C(N)OC3=C2C(=O)CCC3)c1OC(=O)c1ccco1` (stereo not given) showed a viability of 83.6%. In the case of `CCN(C1CCCCC1)S(=O)(=O)c1ccc(OC)c(C)c1`, the viability is reported as 91.5%. Work on `O=C(C1CC1)N1CCc2cc(S(=O)(=O)N(CCO)Cc3ccccc3)ccc21` yielded a viability of 77%. In the case of `COc1ccc(Cl)cc1S(=O)(=O)n1cnc2ccccc21`, the viability is reported as 59.1%. Work on `CCOC(=O)C(CC)Sc1nc2c(c(=O)[nH]c(=O)n2C)n1C/C=C(/C)Cl` (stereo not given) yielded a viability of 89.9%. Compound `Cc1cc2c(c(=O)o1)C(Cc1ccccc1)C(C#N)=C(N)O2` (stereo not given) has a viability of 87.2%. In the case of `Cc1nc2scc(-c3cccs3)c2c(=O)n1-n1cccc1`, the viability is reported as 82.3%. Work on `Cc1cc(-n2c(C)cc(C(=O)CSc3nc4ccccc4c(=O)n3Cc3ccco3)c2C)no1` yielded a viability of 92.2%. Work on `N#Cc1c(NC(=O)c2ccc(Br)o2)n(-c2ccccc2)c2nc3ccccc3nc12` yielded a viability of 71.1%. Work on `CCC1C(=O)n2nc(-c3ccccc3)cc2N=C1C` (stereo not given) yielded a viability of 86.9%. For `O=C(CN1C(=O)CSC1=O)N1CCc2ccccc2C1`, the viability was 73.4%. With `C1CCc2nnc(-c3nnc4n3CCCCC4)n2CC1` the viability was 104%. Compound `O=C(CCCCCn1c(SCc2ccncc2)nc2ccccc2c1=O)NCc1ccco1` has a viability of 96.9%. Compound `CCSc1nnc(NC(=O)c2nn(C(C)C)c(=O)c3ccccc23)s1` has a viability of 81.5%. With `CN(C)c1ccc2c(c1)OC(N)=C(C#N)C2c1cccc(F)c1` (stereo not given) the viability was 17.2% (active). `CN(C)c1ccc(NC(=O)c2cc3c(=O)n4ccccc4nc3n2C)cc1` showed a viability of 97.8%. In the case of `CC(CN1CCN(C)CC1)OC(=O)c1ccc(Cl)cc1Cl` (stereo not given), the viability is reported as 88.6%. `COc1ccccc1Nc1ncnc2c1cnn2-c1cccc(C)c1` showed a viability of 87.7%. `NCCN1CCN(CCN)CC1` showed a viability of 84.6%. For `CCOc1ccc2nc(NC(=O)CSc3nnnn3C3CCCCC3)sc2c1`, the viability was 59.7%.

Assay: growth inhibitors of H69AR lung tumor, primary screen, human, duplicate replicates (AID 580);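 further: 100% = mean luminescence of untreated wells and 0% = no signal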
Details: H69AR lung tumor cells viability, ATP luminescence, 72 h; at 10 µM; hits give low values
`Cn1c(=O)c2c(nc(N3CCCCC3)n2CCSc2nc3ccccc3o2)n(C)c1=O` gave a viability of 82.2%. `CCOC(=O)C1=C(C)N=c2s/c(=C\c3cccn3C)c(=O)n2C1c1cccc(OC)c1OC` (stereo not given) gave a viability of 87.4%. Compound `C=CCn1c(SCC(=O)O)nnc1-c1cccc(Cl)c1` has a viability of 109%. `Cc1ccc(S(=O)(=O)N2CCC(C(=O)NCCN3CCCCCC3)CC2)cc1` gave a viability of 103%. With `CCOC(=O)c1sc(N2C(=O)C(O)=C(C(=O)c3ccco3)C2c2ccccc2)nc1C` (stereo not given) the viability was 84.2%. Compound `COc1cc(C)nc(NS(=O)(=O)c2ccc(C)cc2)n1` has a viability of 84.9%. With `CCCCC(=O)Nc1nn(CCC)c2nc3ccccc3cc12` the viability was 96.1%. In the case of `CCCCCOC(=O)CSc1nnc(-c2cc(OC)c(OC)c(OC)c2)o1`, the viability is reported as 104%. In the case of `O=C(CN1CCN(C(=O)c2ccccc2)CC1)Nc1ncc(Br)cc1Br`, the viability is reported as 77.9%. `O=C(c1ccc2c(c1)OCCO2)C1CCN(C(=O)c2ccc(F)cc2)CC1` gave a viability of 83.8%. Compound `Cc1cc2c(c(=O)n1CCc1ccccc1)C(C(C)C)C(C#N)=C(N)O2` (stereo not given) has a viability of 83.5%. With `Cc1cc(NC(=O)Cn2cnc3c(cnn3C(C)(C)C)c2=O)no1` the viability was 91.9%. `O=C(OCCCCN1C(=O)c2ccccc2C1=O)c1n[nH]c2ccccc12` gave a viability of 101%. With `CCOC(=O)CSc1nnc(-c2ccccc2OC)o1` the viability was 94.8%. With `O=C(Nn1cnnc1)c1cc2c(s1)CCCC2` the viability was 102%. For `Cc1cc2nc(C3CCN(CC4COc5ccccc5O4)CC3)[nH]c2cc1C` (stereo not given), the viability was 77.8%. In the case of `CCOc1ccc(S(=O)(=O)Nc2cccc(Cl)c2)cc1`, the viability is reported as 18.8% (active). `O=C(OCc1nnc(-c2ccccc2)o1)c1ccc2ccccc2n1` showed a viability of 89.4%. Compound `COc1ccc(-c2nnc3sc(-c4c(OC)cccc4OC)nn23)cc1` has a viability of 75.9%. In the case of `CC1=Nn2c(nnc2-c2cc(-c3ccccc3)n[nH]2)SC1`, the viability is reported as 91.4%. Work on `COc1cccc(C2C(C#N)=C(N)OC3=C2C(=O)CCC3)c1OC(=O)c1ccco1` (stereo not given) yielded a viability of 99.7%. `CCN(C1CCCCC1)S(=O)(=O)c1ccc(OC)c(C)c1` gave a viability of 93.1%. With `O=C(C1CC1)N1CCc2cc(S(=O)(=O)N(CCO)Cc3ccccc3)ccc21` the viability was 98.8%. For `COc1ccc(Cl)cc1S(=O)(=O)n1cnc2ccccc21`, the viability was 33.7% (active). Work on `CCOC(=O)C(CC)Sc1nc2c(c(=O)[nH]c(=O)n2C)n1C/C=C(/C)Cl` (stereo not given) yielded a viability of 84.9%. With `Cc1cc2c(c(=O)o1)C(Cc1ccccc1)C(C#N)=C(N)O2` (stereo not given) the viability was 98.7%. Work on `Cc1nc2scc(-c3cccs3)c2c(=O)n1-n1cccc1` yielded a viability of 99.3%. With `Cc1cc(-n2c(C)cc(C(=O)CSc3nc4ccccc4c(=O)n3Cc3ccco3)c2C)no1` the viability was 93.8%. `N#Cc1c(NC(=O)c2ccc(Br)o2)n(-c2ccccc2)c2nc3ccccc3nc12` showed a viability of 85.2%. Compound `CCC1C(=O)n2nc(-c3ccccc3)cc2N=C1C` (stereo not given) has a viability of 99%. Work on `O=C(CN1C(=O)CSC1=O)N1CCc2ccccc2C1` yielded a viability of 89.6%. For `C1CCc2nnc(-c3nnc4n3CCCCC4)n2CC1`, the viability was 93%. In the case of `O=C(CCCCCn1c(SCc2ccncc2)nc2ccccc2c1=O)NCc1ccco1`, the viability is reported as 74.6%. With `CCSc1nnc(NC(=O)c2nn(C(C)C)c(=O)c3ccccc23)s1` the viability was 79.4%. In the case of `CN(C)c1ccc2c(c1)OC(N)=C(C#N)C2c1cccc(F)c1` (stereo not given), the viability is reported as 34.7% (active). In the case of `CN(C)c1ccc(NC(=O)c2cc3c(=O)n4ccccc4nc3n2C)cc1`, the viability is reported as 80.3%. Work on `CC(CN1CCN(C)CC1)OC(=O)c1ccc(Cl)cc1Cl` (stereo not given) yielded a viability of 102%. In the case of `COc1ccccc1Nc1ncnc2c1cnn2-c1cccc(C)c1`, the viability is reported as 95.4%. Work on `NCCN1CCN(CCN)CC1` yielded a viability of 93.7%. `CCOc1ccc2nc(NC(=O)CSc3nnnn3C3CCCCC3)sc2c1` showed a viability of 63.5%.

— PubChem BioAssay
